Measured values pooled from the literature.
Lines come from different studies, so protocols differ.
Target: Serine/threonine-protein kinase MARK2 (MARK2, Homo sapiens, UniProt Q7KZI7)

Nc1ncnc2occ(-c3ccc(NC(=O)Nc4cc(C(F)(F)F)ccc4F)cc3)c12 has a remaining signal of 22% (cell-free assay; inhibitor; 20 µM).
NS(=O)(=O)c1ccc(CNc2nc(Nc3cccc(NC(=O)N4CCCC4)c3)ncc2C2CC2)cc1 has a remaining activity of 93% (enzyme activity; inhibitor; radiometric; 1 µM).
The remaining binding of CC(=O)N1CCC(c2ccc(C(=O)NC3=NCCN3)cc2C(F)(F)F)CC1 is reported as 100% (cell-free assay; competition with immobilised ligand; 1 µM).
With O=C1Nc2ccc(Cl)cc2C1=Cc1cc(Cl)c(O)c(Cl)c1 the remaining signal was 79.7% (cell-free assay; 0.5 µM).
For Cc1ccc(Nc2nccc(N(C)c3ccc4c(C)n(C)nc4c3)n2)cc1S(N)(=O)=O, the inhibition was 16% (enzyme activity; inhibitor; 10 µM).
O=C(NCCCNc1ccnc(Nc2cccc(NC(=O)N3CCCC3)c2)n1)C1CCC1 has a remaining activity of 82% (enzyme activity; inhibitor; radiometric; 1 µM).
The inhibition of CN(C)C1CCN(CC#Cc2nn(C3CCCC3)c3nc(NCc4ccccc4)ncc23)C1 (centres unmarked) is reported as 16% (enzyme activity; inhibitor; FRET; 10 µM).
CN1CC(Oc2cnc(C#N)cc2-c2ccn3nc(NC(=O)C4CC4)cc3c2)C1 gave an inhibition of -1% (enzyme activity; inhibitor; 1 µM).
With CN1CCN(c2cnc3c(C4CCN(C(=O)c5ccc(OC(F)(F)F)cc5N)CC4)ncnc3c2)CC1 the remaining binding was 100% (cell-free assay; competition with immobilised ligand; 1 µM).
With COc1cc2ncnc(Nc3ccc(Oc4ccccc4)c(C)c3C)c2cc1OC the inhibition was 6% (enzyme activity; inhibitor; 1 µM).
O=C(N[C@H]1CCCCC/C=C\C2C[C@@]2(C(=O)O)NC(=O)[C@@H]2C[C@@H](Oc3ccncc3)CN2C1=O)OC1CCCC1 (some centres unmarked) gave a remaining binding of 81% (binding; competition with immobilised ligand; 1 µM).
O=C(NCCCNc1nc(Nc2cccc(NC(=O)N3CCCC3)c2)ncc1C1CC1)C1CCC1 gave a remaining activity of 6% (enzyme activity; inhibitor; radiometric; 1 µM).
CS(=O)(=O)c1cc(C2(NC(=O)c3cncc4c3cnn4-c3ccc(F)cc3)CC2)ccn1 has a remaining binding of 100% (cell-free assay; competition with immobilised ligand; 1 µM).
Cc1nn(CC(F)(F)F)cc1Nc1nccc(NCCc2cnc[nH]2)n1 gave a remaining activity of 104% (enzyme activity; inhibitor; radiometric; 1 µM).
With Cc1ccc(NC(=O)c2ccc(C)c(C(F)(F)F)c2)cc1C#Cc1nn(C2CCC(O)CC2)c2ncnc(N)c12 (centres unmarked) the remaining signal was 98% (cell-free assay; 10 µM).
For Cc1c(NC(=O)c2cc(C(N)=O)nc3cc(F)ccc23)c(C(F)(F)F)nn1Cc1ccc(C#N)cc1, the remaining binding was 97% (cell-free assay; competition with immobilised ligand; 1 µM).
CNc1cccc2cc(C(=O)Nc3ccc(C(=O)O)cc3)c(=O)[nH]c12 has an inhibition of -5.3% (enzyme activity; inhibitor; 10 µM).
CS(=O)(=O)N1CCCC(NC(=O)[C@H](CCC2CCCCC2)NC(=O)c2ccc(CNC(=O)c3cnc4ccccn34)cc2)C1 (some centres unmarked) has a remaining binding of 100% (cell-free assay; competition with immobilised ligand; 0.1 µM).
c1cc(CN2CCOCC2)cc(Nc2nccc(NCCc3cnc[nH]3)n2)c1 gave a remaining activity of 93% (enzyme activity; inhibitor; radiometric; 1 µM).
For CCN1CCN(Cc2ccc(NC(=O)c3ccc(C)c(Oc4ccnc5[nH]ccc45)c3)cc2C(F)(F)F)CC1, the inhibition was -10.4% (target engagement in cells; inhibitor; chemoproteomics; Huh-7; 1 µM).
For Cc1cc(NC(=O)c2cccc3cc(-c4cccc5[nH]nc(N)c45)ccc23)ccc1F, the activity vs control was 94% (enzyme activity; inhibitor; 0.1 µM).
FC(F)(F)Oc1cccc(-c2cnc3ccc(-c4ccncc4)nn23)c1 has an activity vs control of 106% (enzyme activity; inhibitor; radiometric; 1 µM).
COc1cc(/C=C/C(=O)CC(=O)/C=C/c2ccc(O)c(OC)c2)ccc1O gave an activity vs control of 78% (enzyme activity; inhibitor; 1 µM).
The remaining binding of O=C(Nc1cccnn1)N1CC(C/C=C/c2cncc(Oc3ccc(C(F)(F)F)cn3)n2)C1 is reported as 80% (cell-free assay; competition with immobilised ligand; 1 µM).
For O=C(NCCCNc1nc(Nc2cccc(NC(=O)N3CCCC3)c2)ncc1Br)C1CCC1, the remaining activity was 2% (enzyme activity; inhibitor; radiometric; 1 µM).
With c1ccc(CNc2nc(N3CCOc4ccccc43)nc3c2CCCC3)cc1 the inhibition was -11.2% (target engagement in cells; inhibitor; chemoproteomics; 20 mM).
N#CCCc1ccc2c(c1)-c1[nH]c3ccc([N+](=O)[O-])cc3c1CC(=O)N2 gave a remaining signal of 65.5% (cell-free assay; 0.5 µM).
CNC(=O)c1cc(Oc2ccc(NC(=O)Nc3ccc(Cl)c(C(F)(F)F)c3)cc2)ccn1 gave an inhibition of 28% (enzyme activity; inhibitor; 0.3 µM).
The remaining activity of O=C(NCCCNc1nc(Nc2cccc(CN3CCOCC3)c2)ncc1C1CC1)C1CCC1 is reported as 4% (enzyme activity; inhibitor; radiometric; 1 µM).
With C[C@@H]1CCN(C(=O)CC#N)C[C@@H]1N(C)c1ncnc2[nH]ccc12 the remaining signal was 91.8% (cell-free assay; inhibitor; 0.5 µM).
For Cc1cc(-n2nc(Cc3cc(F)cc(C(F)(F)F)c3)nc2C)ccc1C(N)=O, the remaining binding was 89% (cell-free assay; competition with immobilised ligand; 1 µM).
With O=C(Nc1cccc(Nc2ncc(Br)c(NCCc3cnc[nH]3)n2)c1)N1CCCC1 the remaining activity was 5% (enzyme activity; inhibitor; radiometric; 1 µM).
